Assay [1] deals with T1, Hypoxia inducible factors; HIF-1-alpha, HIF-2-alpha (Homo sapiens, UniProt Q16665+Q99814). Briefly: Inhibition of HIF1 in human LN229 cells after 1 hr preincubation under hypoxic condition measured after 24 hrs by luciferase reporter gene assay. In kind it is cell-based. The gist of the method: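 LN229-HRELux human glioma cells stably carry a luciferase reporter driven by six VEGF-derived HIF response elements. Cells were seeded at 3 × 10^4 per well and held 24 h in normoxia, then pretreated 1 h with compound at 0, 1, 5, 10 or 25 μM (vehicle 1% DMSO). They were then moved to hypoxia (1% O2) for 24 h, lysed and read for luciferase. Reference inhibitor ran alongside; quadruplicate wells; IC50 from concentration curve.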
A general note: Reporter assays use an easily measured gene product as a stand-in for the process of interest.

The target of assay [2] is T1, Hypoxia inducible factors; HIF-1-alpha, HIF-2-alpha. Briefly: Inhibition of HIF1 in human LN229 cells at 10 uM after 1 hr preincubation under hypoxic condition measured after 24 hrs by luciferase reporter gene assay. The assay is classed as cell-based. The gist of the method:
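LN229 glioma cells stably transfected with VEGF promoter-luciferase (LN229-VEGF-Luc) were pretreated 1 h in normoxia with 10 μM (final) compound, then kept 24 h in normoxia or hypoxia. Luciferase was read as relative light units against vehicle control; triplicates, mean ± standard deviation.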

In assay [3] the target is Hypoxia-inducible factor 1-alpha (Homo sapiens) (UniProt Q16665). Briefly: Inhibition of hypoxia-induced HIF1alpha accumulation in human LN229 cells at 20 uM after 1 hr preincubation measured after 24 hrs by Western blot analysis. The assay is classed as functional, cell-based. Particulars: LN-229. The method, boiled down:
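Western blot for HIF-1α in LN229 cells after 1 h pretreatment with inhibitor at 20 μM final (bortezomib control 100 nM), followed by 24 h in normoxia or hypoxia.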
Background: Immunoblotting shows a protein as a band on a membrane.

For a further assay, the system named is LN229. Briefly: Ratio of KCN-1 IC50 to compound IC50 for HIF1 in human LN229 cells under hypoxic condition. In kind it is cell-based.

The pIC50 is the negative decadic logarithm of the IC50, by convention in mol/L. A low value points to a high IC50. What is called IC50 is the concentration needed to halve the response being measured. Read a high IC50 as lower potency.

pIC50: −log10 of the molar value. The source made the active and inactive calls. The calls are words filed in the database; no cut-off is given here. A value given as a limit tells only on which side of the number the result lay.

Hypoxia-inducible factor 1-alpha (Homo sapiens), sequence (Q16665 whole entry, looked up): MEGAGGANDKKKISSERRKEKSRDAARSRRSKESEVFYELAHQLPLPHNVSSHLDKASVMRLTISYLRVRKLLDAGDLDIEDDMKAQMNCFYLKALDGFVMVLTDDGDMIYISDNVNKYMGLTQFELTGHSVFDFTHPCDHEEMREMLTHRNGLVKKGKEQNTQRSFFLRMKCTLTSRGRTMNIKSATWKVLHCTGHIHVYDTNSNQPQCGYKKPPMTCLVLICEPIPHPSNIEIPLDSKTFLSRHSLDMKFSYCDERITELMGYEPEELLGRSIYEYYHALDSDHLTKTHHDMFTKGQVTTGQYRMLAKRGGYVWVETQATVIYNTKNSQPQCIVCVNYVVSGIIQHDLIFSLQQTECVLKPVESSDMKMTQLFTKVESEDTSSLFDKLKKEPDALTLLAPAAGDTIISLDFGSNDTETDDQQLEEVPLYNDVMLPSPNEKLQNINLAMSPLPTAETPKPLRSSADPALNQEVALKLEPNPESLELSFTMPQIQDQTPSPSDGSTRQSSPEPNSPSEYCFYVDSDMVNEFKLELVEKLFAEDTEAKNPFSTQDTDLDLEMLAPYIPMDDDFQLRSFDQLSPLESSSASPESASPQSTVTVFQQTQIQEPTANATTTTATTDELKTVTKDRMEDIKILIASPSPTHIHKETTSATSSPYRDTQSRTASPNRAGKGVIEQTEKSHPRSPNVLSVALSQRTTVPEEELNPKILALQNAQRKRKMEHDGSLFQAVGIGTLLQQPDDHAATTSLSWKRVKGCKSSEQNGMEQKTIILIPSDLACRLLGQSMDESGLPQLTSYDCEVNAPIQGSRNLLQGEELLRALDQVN

On to `COc1ccc(S(=O)(=O)N(Cc2cnc3ccccc3c2)c2ccccc2)cc1OC`, for which the negative-log IC50 (pIC50) in assay [1] is 5.46.
On to `COc1c(C(C)n2cnc3ncccc32)ccc2c1C=CC(C)(C)O2` (stereo not drawn), for which the “HIF1 inhibition activity call (active/inactive)” value in assay [2] is “Active”. For the same compound, the inhibition entry in assay [3] is “inactive”.
Turning to `COc1ccc(S(=O)(=O)N(Cc2ccc3c(n2)C=CC(C)(C)O3)c2ccc3c(c2)CCCC3)cc1OC`, the concentration for half-maximal inhibition (IC50) in assay [1] came out at 6.2 µM. In other words, the single-digit micromolar range.
In turn, `COc1ccc(S(=O)(=O)N(Cc2ccc3c(n2)C=CC(C)(C)O3)C2CCC2)cc1OC` came in with a half-inhibitory concentration (IC50) in assay [1] of 0.28 µM. In assay [2], the “HIF1 inhibition activity call (active/inactive)” value is “Active”. The inhibition entry in assay [3] was “inactive”. The Ratio IC50 with LN229 was > 2.
As for `COc1ccc(S(=O)(=O)N(Cc2ccc3c(c2)C=CC(C)(C)O3)c2ccccc2)cc1`, the half-maximal inhibitory concentration (IC50) in assay [1] amounted to 0.6 µM.
In turn, `CC1(C)C=Cc2nc(CN(c3ccccc3)S(=O)(=O)c3cccc4cccnc34)ccc2O1` had an IC50 in assay [1] of 0.9 µM.
In assay [1], `COc1ccc(S(=O)(=O)N(Cc2ccc3c(n2)C=CC(C)(C)O3)C2CCCCC2)cc1OC` had an IC50 of 0.8 µM.
Turning to `CC1(C)C=Cc2nc(CN(c3ccccc3)S(=O)(=O)c3ccc4c(c3)OCCO4)ccc2O1`, in assay [1], the half-inhibitory concentration (IC50) turned out to be 0.9 µM.
Turning to `COc1ccc(S(=O)(=O)N(Cc2ccc3c(c2)CC(C)(C)O3)C(C)C)cc1OC`, the half-inhibitory concentration (IC50) in assay [1] amounted to 1.5 µM. Against the preceding compound, the IC50 is about 1.7-fold higher.
Still for that read-out and setting: the result for `CC1(C)C=Cc2nc(CN(c3ccccc3)S(=O)(=O)c3ccc(-c4ccccc4)cc3)ccc2O1` reads 3.4 µM.
The same measure, in the same setting: the result for `C=CCN(Cc1ccc2c(c1)C=CC(C)(C)O2)S(=O)(=O)c1ccc(OC)c(OC)c1` reads 3.4 µM; that for `COc1ccc(S(=O)(=O)N(Cc2cnc3c(c2)C=CC(C)(C)O3)C2CCCCC2)cc1OC`, > 25 µM.
Still for that read-out and setting: with `COc1ccc(N(C)Cc2ccc3c(c2)C=CC(C)(C)O3)cc1OC` the figure was 5 µM.
Compound `COc1ccc(S(=O)(=O)N(Cc2cc3c(cn2)OC(C)(C)C=C3)C2CCCCC2)cc1OC` gave an IC50 in assay [1] of 1.1 µM.
Still for that read-out and setting: with `COc1ccc(S(=O)(=O)N(Cc2ccc3c(c2)C=CC(C)(C)O3)C2CC2)cc1OC` the figure was 1.5 µM.
The compound `COc1ccc(S(=O)(=O)N(Cc2ccc3c(c2)C=CC(C)(C)O3)C2CCCC2)cc1OC` registered a concentration for half-maximal inhibition (IC50) in assay [1] of 0.5 µM. Also, in assay [2], the “HIF1 inhibition activity call (active/inactive)” value is “Active”. Besides, the inhibition entry in assay [3] was “Active”.
For the compound `C#CCN(Cc1ccc2c(c1)C=CC(C)(C)O2)S(=O)(=O)c1ccc(OC)c(OC)c1`, the concentration for half-maximal inhibition (IC50) in assay [1] came out at 1.3 µM.
Same read-out and setting: with `CC1(C)C=Cc2cc(CNc3ccccn3)ccc2O1` the figure was 8.5 µM; with `COc1ccc(S(=O)(=O)N(Cc2ccc3c(n2)C=CC(C)(C)O3)C2CCCC2)cc1OC`, 0.6 µM; with `CC1(C)C=Cc2cc(CNc3ccccc3F)ccc2O1`, > 25 µM.
Same read-out and setting: with `COc1ccc(S(=O)(=O)N(Cc2ccc3c(n2)C=CC(C)(C)O3)C2CCCCCC2)cc1OC` the figure was 6.6 µM.
For `COc1ccc(S(=O)(=O)N(CCC(C)C)Cc2ccc3c(c2)C=CC(C)(C)O3)cc1OC`, in assay [1], the 50% inhibitory concentration (IC50) worked out at 1.6 µM. This IC50 is about 4.1-fold lower than that of the compound before.
`CCCS(=O)(=O)N(Cc1ccc2c(n1)C=CC(C)(C)O2)c1ccccc1` returned a 50% inhibitory concentration (IC50) in assay [1] of 6.4 µM.
The compound `CN(Cc1ccc2c(c1)C=CC(C)(C)O2)c1ccccn1` registered a half-maximal inhibitory concentration (IC50) in assay [1] of 8.4 µM. The IC50 values of the last two compounds are within 1.5-fold of each other.
On to `COc1ccc(S(=O)(=O)N(Cc2ccc3c(c2)CC(C)(C)O3)C2CCCC2)cc1OC`, for which the concentration for half-maximal inhibition (IC50) in assay [1] was found to be 0.378 µM. Moreover, the “HIF1 inhibition activity call (active/inactive)” value in assay [2] is “Active”. Moreover, the inhibition result in assay [3] was “inactive”.
Turning to `CC1(C)C=Cc2nc(CN(c3ccccc3)S(=O)(=O)C3CC3)ccc2O1`, in assay [1], the IC50 is > 25 µM.
On the same count and under the same terms, with `COc1ccc(S(=O)(=O)N(Cc2cnc3c(c2)C=CC(C)(C)O3)c2ccccc2)cc1OC` the figure was 2.5 µM.
On the same count and under the same terms, with `CC1(C)C=Cc2nc(CN(c3ccccc3)S(=O)(=O)c3ccc4c(c3)OCO4)ccc2O1` the figure was 6.5 µM.
On to `CCCCN(Cc1ccc2c(c1)CC(C)(C)O2)S(=O)(=O)c1ccc(OC)c(OC)c1`, for which the IC50 in assay [1] was 0.478 µM. Also, the “HIF1 inhibition activity call (active/inactive)” value in assay [2] is “Active”. The inhibition entry in assay [3] is “inactive”.
Take `Cc1ccc(N(C)Cc2ccc3c(c2)C=CC(C)(C)O3)c(C)c1`: in assay [1], the IC50 came to 2.6 µM.
As to `CC1(C)C=Cc2cc(CNc3ccc(C(=O)O)cc3)ccc2O1`, the concentration for half-maximal inhibition (IC50) in assay [1] is > 25 µM.
On the same count and under the same terms, with `CCCCN(Cc1ccc2c(c1)C=CC(C)(C)O2)S(=O)(=O)c1ccc(OC)c(OC)c1` the figure was 3.3 µM; with `Cc1cc(C)cc(S(=O)(=O)N(Cc2ccc3c(c2)C=CC(C)(C)O3)c2ccccc2)c1`, 0.5 µM; with `COc1ccc(S(=O)(=O)N(Cc2ccc3c(n2)C=CC(C)(C)O3)c2ccc(F)cc2)cc1OC`, 5.7 µM.
As for `CC1(C)C=Cc2cc(CN(c3ccccc3)S(=O)(=O)c3ccc([N+](=O)[O-])cc3)ncc2O1`, in assay [1], the IC50 was found to be 1.8 µM. This IC50 lies about 3.2-fold lower than the previous one.
On the same count and under the same terms, the result for `COc1ccc(S(=O)(=O)N(Cc2ccc3c(n2)C=CC(C)(C)O3)c2ccccc2)cc1OC` reads 1.3 µM.
As to `COc1ccc(S(=O)(=O)N(Cc2ccc3c(c2)C=CC(C)(C)O3)C(C)C)cc1OC`, the concentration for half-maximal inhibition (IC50) in assay [1] amounted to 3.1 µM. Compared with the last compound, the IC50 is about 2.4-fold higher.
On the same count and under the same terms, with `COc1ccc(S(=O)(=O)N(Cc2ccc3c(c2)C=CC(C)(C)O3)C2CCCCC2)cc1OC` the figure was 4 µM.
Take `CC(C)C[C@H](NC(=O)[C@H](Cc1ccccc1)NC(=O)c1cnccn1)B(O)O`: the inhibition entry in assay [3] was “Active”.
Consider `COc1ccc(S(=O)(=O)N(Cc2ccc3c(c2)C=CC(C)(C)O3)c2ccccc2)cc1OC`, for which, in assay [2], the “HIF1 inhibition activity call (active/inactive)” value was “Active”. Also, the inhibition result in assay [3] is “inactive”.
On to `COc1ccc(S(=O)(=O)N(Cc2ccc3c(c2)C=CC(C)(C)O3)C(C)(C)C)cc1OC`, for which the IC50 in assay [1] amounted to 3.5 µM. This lies in the single-digit micromolar range.
Still for that read-out and setting: the result for `COc1ccc(S(=O)(=O)N(Cc2ccc3c(c2)CC(C)(C)O3)C2CCCCCC2)cc1OC` reads 9.1 µM.
On the same count and under the same terms, the result for `COc1ccc(S(=O)(=O)N(Cc2ccc3c(n2)C=CC(C)(C)O3)C2CCCCCCC2)cc1OC` reads 0.7 µM; that for `CCCCS(=O)(=O)N(Cc1ccc2c(n1)C=CC(C)(C)O2)c1ccccc1`, 5 µM.
The same measure, in the same setting: the result for `CC(C)CS(=O)(=O)N(Cc1ccc2c(n1)C=CC(C)(C)O2)c1ccccc1` reads 0.9 µM.
In the case of `CC1(C)C=Cc2nc(CN(c3ccccc3)S(=O)(=O)C3CCCCC3)ccc2O1`, the half-maximal inhibitory concentration (IC50) in assay [1] came to 0.4 µM.
Still for that read-out and setting: with `COc1ccc(N(Cc2ccc3c(n2)C=CC(C)(C)O3)S(=O)(=O)c2ccc(OC)c(OC)c2)cc1OC` the figure was > 25 µM.
As for `COc1ccc(S(=O)(=O)N(Cc2ccc3c(c2)CC(C)(C)O3)c2ccccc2)cc1OC`, in assay [1], the IC50 was 0.306 µM. Also, in assay [2], the “HIF1 inhibition activity call (active/inactive)” value was “Active”. Besides, the inhibition entry in assay [3] was “Active”. Moreover, the Ratio IC50 in the assay with LN229 is > 2.
The compound `COc1ccc(S(=O)(=O)N(Cc2cc3c(cn2)OC(C)(C)C=C3)c2ccccc2)cc1` came in with an IC50 in assay [1] of 1.4 µM.
Same read-out and setting: with `COc1ccc(S(=O)(=O)N(Cc2ccc3c(c2)CC(C)(C)O3)C2CCCCC2)cc1OC` the figure was 8.2 µM; with `CC(C)c1ccc(S(=O)(=O)N(Cc2cc3c(cn2)OC(C)(C)C=C3)C2CCCCC2)cc1`, 5.8 µM.
The same measure, in the same setting: the result for `Cc1ccc(NCc2ccc3c(c2)C=CC(C)(C)O3)c(C)c1` reads > 25 µM; that for `CC1(C)C=Cc2cc(CN(c3ccccc3)S(=O)(=O)c3cc(Cl)ccc3Cl)ccc2O1`, 2.1 µM; that for `CCCCN(Cc1ccc2c(n1)C=CC(C)(C)O2)S(=O)(=O)c1ccc(OC)c(OC)c1`, 0.9 µM.
The same measure, in the same setting: with `COc1ccc(NCc2ccc3c(c2)C=CC(C)(C)O3)cc1OC` the figure was 3 µM.
Turning to `CC1(C)C=Cc2cc(CNc3ccccc3Br)ccc2O1`, the half-inhibitory concentration (IC50) in assay [1] is > 25 µM.
The same measure, in the same setting: with `CC(C)S(=O)(=O)N(Cc1ccc2c(n1)C=CC(C)(C)O2)c1ccccc1` the figure was 13.4 µM; with `CCC1(C)C=Cc2cc(CN(c3ccccc3)S(=O)(=O)c3ccc(OC)c(OC)c3)ccc2O1` (stereo not drawn), 2.2 µM; with `CC1(C)C=Cc2cc(CN(c3ccccc3)S(=O)(=O)c3ccc(Br)cc3OC(F)(F)F)ccc2O1`, > 25 µM.

(Values after ChEMBL document CHEMBL1938365, “Design and synthesis of novel small-molecule inhibitors of the hypoxia inducible factor pathway” (J Med Chem, 2011).)
